Assay results from different studies.
Each line is one published result; the experiments were not run side by side.
Read-out: cell growth or viability

CCn1c(C)c(N=Nc2ccccc2)sc1=NN=C(C)c1c(O)c2ccccc2oc1=O
IC50 (human Skin fibroblast; MTT; 48 h): > 100 µM

CCn1c(-c2nnc(NC(=O)c3cc4c([nH]c5ccccc54)c(-c4cc(OC)c(OC)c(OC)c4)n3)s2)cc2ccccc21
IC50 (BT-474; MTT; 72 h): 19.5 µM

CC(=NN=C1SCC(=O)N1C)c1c(O)c2ccccc2oc1=O
IC50 (human Skin fibroblast; MTT; 48 h): > 100 µM

COc1ccc2c(c1)NC(=O)CN2c1nc(C)nc2c1CCC2
IC50 (A375/TxR; MTS; drug-resistant strain): 0.0011 µM

Cn1cnc2c(F)c(Nc3ccc(Br)cc3Cl)c(C(=O)NOCCO)cc21
IC50 (MB002; 7 days): > 10 µM

COc1cc(Nc2nccc(-c3cnn4nc(OC)ccc34)n2)cc(C(F)(F)F)c1
IC50 (SW948; ATP luminescence): 3 µM

CC[C@]1(O)C[C@H]2CN(CCc3c([nH]c4ccccc34)[C@@](C(=O)OC)(c3cc4c(cc3OC)N(C=O)[C@H]3[C@@](O)(C(=O)OC)[C@H](OC(C)=O)[C@]5(CC)C=CCN6CC[C@]43[C@@H]65)C2)C1
IC50 (KB 3-1; MTT): 0.00744 µM

CC1(C)CC[C@]2(C(=O)O)CC[C@]3(C)C(=CC[C@@H]4[C@@]5(C)CC[C@H](O)C(C)(C)[C@@H]5CC[C@]43C)[C@@H]2C1
IC50 (human Skin fibroblast; MTT; 48 h): 63.6 µM

CC(=NN=c1scc(C)n1C)c1c(O)c2ccccc2oc1=O
IC50 (human Skin fibroblast; MTT; 48 h): > 100 µM

O=C(Nc1nnc(-c2cc3ccccc3[nH]2)s1)c1cc2c([nH]c3ccccc32)c(-c2ccc(F)cc2)n1
IC50 (BT-474; MTT; 72 h): 9.2 µM

CCOC(=O)c1sc(=NN=C(C)c2c(O)c3ccccc3oc2=O)[nH]c1C
IC50 (human Skin fibroblast; MTT; 48 h): > 100 µM

Cn1c(=O)n(-c2ccc(C(C)(C)C#N)cc2)c2c3cc(-c4cnc5ccccc5c4)ccc3ncc21
IC50 (MB002; 7 days): 0.031 µM

Oc1ccc(Nc2nc(-c3ccc(Cl)cc3)cs2)cc1
IC50 (WM278; MTS; 24 h): 20 µM

Cc1cc(-c2nc(C(=O)Nc3cc4oc(N5CCOCC5)nc4nc3N3CC[C@@H](O)C3)co2)ccn1
IC50 (B16-F10; 5 days): 0.55 µM

Cn1ncnc1[C@H]1c2n[nH]c(=O)c3cc(F)cc(c23)N[C@@H]1c1ccc(F)cc1
IC50 (MB002; 7 days): 0.00373 µM

COc1cc(-c2nc(C(=O)Nc3nnc(-c4cc5ccccc5n4C)s3)cc3c2[nH]c2ccccc23)cc(OC)c1OC
IC50 (BT-474; MTT; 72 h): 9.15 µM

CC(=O)c1sc(=NN=C(C)c2c(O)c3ccccc3oc2=O)[nH]c1C
IC50 (human Skin fibroblast; MTT; 48 h): > 100 µM

O=C(NCc1ccc(CO)cc1)c1c[nH]c2ccc(Cl)cc12
IC50 (SK-N-BE; MTT): 15 µM

CC(C)C[C@H](NC(=O)[C@H](Cc1ccccc1)NC(=O)c1cnccn1)B(O)O
IC50 (SK-LU-1; ATP luminescence): 0.01 µM

COc1c(C)cnc(Cn2cnc3c(Cl)nc(N)nc32)c1C
IC50 (MB002; 7 days): 0.0974 µM

CCn1c(=O)c(-c2ccc(-c3cncs3)cc2Cl)cc2cnc(Nc3ccc(N4CCN(C)CC4)cc3)nc21
IC50 (CFPAC-1; MTT; 24 h): 6.92 µM

O=C(N/N=C/c1c(O)ccc2ccccc12)c1cc(-c2ccc3ccccc3c2)n[nH]1
IC50 (WM278; MTS; 72 h): 6.1 µM

Cc1nc(Nc2ncc(C(=O)Nc3c(C)cccc3Cl)s2)cc(N2CCN(CCO)CC2)n1
IC50 (MB002; 7 days): 2.65 µM

CC(C)c1cc(-c2n[nH]c(=O)n2-c2ccc3c(ccn3C)c2)c(O)cc1O
IC50 (BT-474; imaging; 24 h): 0.412 µM

C[C@H]1Oc2cc(cnc2N)-c2c(nn(C)c2C#N)CN(C)C(=O)c2ccc(F)cc21
IC50 (HD-MB03; 7 days): > 10 µM

CC(=NN=c1scc(-c2ccccc2)n1C)c1c(O)c2ccccc2oc1=O
IC50 (human Skin fibroblast; MTT; 48 h): > 100 µM

CC1(C)CCC(CN2CCN(c3ccc(C(=O)NS(=O)(=O)c4ccc(NCC5CCOCC5)c([N+](=O)[O-])c4)c(Oc4cnc5[nH]ccc5c4)c3)CC2)=C(c2ccc(Cl)cc2)C1
IC50 (MB002; 7 days): > 10 µM

CC(=NN=c1[nH]c(C)c(N=Nc2ccc(C)cc2)s1)c1c(O)c2ccccc2oc1=O
IC50 (human Skin fibroblast; MTT; 48 h): > 100 µM

Cn1c(-c2nnc(NC(=O)c3cc4c([nH]c5ccccc54)c(-c4ccc(F)cc4)n3)s2)cc2ccccc21
IC50 (BT-474; MTT; 72 h): 18.4 µM

COc1cccc2c1C(=O)c1c(O)c3c(c(O)c1C2=O)C[C@@](O)(C(=O)CO)C[C@@H]3O[C@H]1C[C@H](N)[C@H](O)[C@H](C)O1
IC50 (MB002; 7 days): 0.0645 µM
